Laboratory results from ChEMBL document CHEMBL2021879, “Novel pyrrolopyrimidine analogues as potent dipeptidyl peptidase IV inhibitors based on pharmacokinetic property-driven optimization” (Eur J Med Chem, 2012).
Calls of active or inactive are those of the source. The rule behind the calls is not given here.

How the values were obtained:
Mus musculus [1] = assay: Reduction of glucose excursions in C57Bl/6j lean mouse at 3 mg/kg, po measured after 45 mins by oral glucose tolerance test; format: functional, organism-based; parameters: dose 3 mg/kg
Method in brief: (§1)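 OGTT after oral treatment: C57BL/6j lean mice at 3 mg/kg, and ob/ob mice at 1, 3 and 10 mg/kg. Blood glucose followed over the glucose challenge; excursion expressed as AUC₀₋₁₂₀ change rate (percent inhibition).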

[2] = Oral bioavailability in Sprague-Dawley rat at 20 to 25 mg/kg administered as single dose; format: ADME, organism-based; settings: in vivo
[3] = Metabolic stability in rat liver microsomes assessed as compound remaining at 1 uM after 30 mins by LC-MS/MS; format: ADME, Microsome; settings: read-out: Stability
[4] = Metabolic stability in rat liver microsomes assessed as compound turnover at 1 uM after 30 mins by LC-MS/MS; format: ADME, Microsome; settings: read-out: Drug metabolism
Method in brief: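 Pooled rat liver microsomes, 30 min incubation; read-out is percent compound turnover (hepatic first-pass effect); mean of at least three independent determinations.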

[5] = Apparent permeability from basolateral to apical side in human Caco2 cells at 10 uM after 60 mins by LC-MS/MS analysis; settings: Caco-2
Dipeptidyl peptidase 4 = Dipeptidyl peptidase 4 (Homo sapiens, UniProt P27487); assay: Inhibition of human DPP4 after 10 mins
[6] = Apparent permeability from apical to basolateral side in human Caco2 cells at 10 uM after 60 mins by LC-MS/MS analysis; settings: Caco-2
Dipeptidyl peptidase 8 = Dipeptidyl peptidase 8 (Homo sapiens, UniProt Q6V1X1); assay: Inhibition of DPP8
Dipeptidyl peptidase 9 = Dipeptidyl peptidase 9 (Homo sapiens, UniProt Q86TI2); assay: Inhibition of DPP9
[7] = Efflux ratio of apparent permeability from apical to basolateral side to basolateral to apical side in human Caco2 cells at 10 uM after 60 mins by LC-MS/MS analysis; settings: Caco-2
Mus musculus [8] = assay: Reduction of glucose excursions in ob/ob type 2 diabetes mouse model at 1 mg/kg, po measured after 45 mins by oral glucose tolerance test; format: functional; settings: 0.75 h; method in brief: as §1
Mus musculus [9] = assay: Reduction of glucose excursions in ob/ob type 2 diabetes mouse model at 3 mg/kg, po measured after 45 mins by oral glucose tolerance test; format: functional; settings: 0.75 h; method in brief: as §1
[10] = target: Voltage-gated inwardly rectifying potassium channel KCNH2 (Homo sapiens, UniProt Q12809)
[11] = Half life in Sprague-Dawley rat at 20 to 25 mg/kg, po and […], iv administered as single dose; format: ADME, organism-based; parameters: dose 20-25 mg/kg, route oral; settings: in vivo
Mus musculus [12] = assay: Reduction of glucose excursions in ob/ob type 2 diabetes mouse model at 10 mg/kg, po measured after 45 mins by oral glucose tolerance test; format: functional; settings: 0.75 h; method in brief: as §1

Chain of Dipeptidyl peptidase 8 (Q6V1X1 whole entry): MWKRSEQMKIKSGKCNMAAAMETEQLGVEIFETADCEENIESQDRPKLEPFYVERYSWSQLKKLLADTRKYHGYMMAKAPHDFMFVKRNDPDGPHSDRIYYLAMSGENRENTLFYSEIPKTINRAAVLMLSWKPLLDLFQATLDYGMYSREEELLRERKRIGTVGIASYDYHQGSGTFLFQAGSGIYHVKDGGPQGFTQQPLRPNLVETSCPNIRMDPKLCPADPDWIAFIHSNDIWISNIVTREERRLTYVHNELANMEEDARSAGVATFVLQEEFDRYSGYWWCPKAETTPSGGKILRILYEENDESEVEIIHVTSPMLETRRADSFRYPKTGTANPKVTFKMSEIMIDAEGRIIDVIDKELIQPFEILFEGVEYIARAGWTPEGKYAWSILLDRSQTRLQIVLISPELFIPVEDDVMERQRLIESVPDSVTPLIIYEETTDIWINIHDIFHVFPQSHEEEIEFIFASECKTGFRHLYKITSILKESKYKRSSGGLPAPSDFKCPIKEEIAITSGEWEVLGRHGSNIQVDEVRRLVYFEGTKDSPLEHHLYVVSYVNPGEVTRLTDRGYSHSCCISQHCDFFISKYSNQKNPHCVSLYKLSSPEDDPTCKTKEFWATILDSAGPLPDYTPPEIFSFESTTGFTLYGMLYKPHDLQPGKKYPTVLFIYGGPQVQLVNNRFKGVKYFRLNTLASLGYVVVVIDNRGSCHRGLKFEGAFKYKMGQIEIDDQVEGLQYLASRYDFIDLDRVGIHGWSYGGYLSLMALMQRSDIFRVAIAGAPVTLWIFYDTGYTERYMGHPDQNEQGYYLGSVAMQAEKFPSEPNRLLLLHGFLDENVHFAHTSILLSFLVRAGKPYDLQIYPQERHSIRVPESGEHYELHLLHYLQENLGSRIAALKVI
Chain of Dipeptidyl peptidase 4 (P27487 whole entry): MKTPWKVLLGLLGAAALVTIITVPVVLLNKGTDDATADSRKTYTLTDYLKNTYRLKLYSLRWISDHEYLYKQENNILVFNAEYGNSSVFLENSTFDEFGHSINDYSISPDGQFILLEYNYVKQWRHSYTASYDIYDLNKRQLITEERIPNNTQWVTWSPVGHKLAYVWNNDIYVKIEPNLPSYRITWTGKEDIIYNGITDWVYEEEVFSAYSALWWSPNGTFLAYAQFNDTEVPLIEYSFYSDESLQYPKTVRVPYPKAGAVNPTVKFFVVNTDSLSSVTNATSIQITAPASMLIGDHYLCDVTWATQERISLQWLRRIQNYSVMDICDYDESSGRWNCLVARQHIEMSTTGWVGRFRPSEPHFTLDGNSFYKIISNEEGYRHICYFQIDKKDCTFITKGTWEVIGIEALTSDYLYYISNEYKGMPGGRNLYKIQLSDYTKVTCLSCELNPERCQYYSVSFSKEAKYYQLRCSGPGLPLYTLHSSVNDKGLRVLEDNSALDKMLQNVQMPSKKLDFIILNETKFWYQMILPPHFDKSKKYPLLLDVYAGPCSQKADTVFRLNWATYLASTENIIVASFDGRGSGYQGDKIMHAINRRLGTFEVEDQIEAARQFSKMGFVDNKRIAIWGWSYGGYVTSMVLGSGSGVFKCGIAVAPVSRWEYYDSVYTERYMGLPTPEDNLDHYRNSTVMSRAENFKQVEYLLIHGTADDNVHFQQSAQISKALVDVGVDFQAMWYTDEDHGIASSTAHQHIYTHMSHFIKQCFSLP
Chain of Dipeptidyl peptidase 9 (Q86TI2 whole entry): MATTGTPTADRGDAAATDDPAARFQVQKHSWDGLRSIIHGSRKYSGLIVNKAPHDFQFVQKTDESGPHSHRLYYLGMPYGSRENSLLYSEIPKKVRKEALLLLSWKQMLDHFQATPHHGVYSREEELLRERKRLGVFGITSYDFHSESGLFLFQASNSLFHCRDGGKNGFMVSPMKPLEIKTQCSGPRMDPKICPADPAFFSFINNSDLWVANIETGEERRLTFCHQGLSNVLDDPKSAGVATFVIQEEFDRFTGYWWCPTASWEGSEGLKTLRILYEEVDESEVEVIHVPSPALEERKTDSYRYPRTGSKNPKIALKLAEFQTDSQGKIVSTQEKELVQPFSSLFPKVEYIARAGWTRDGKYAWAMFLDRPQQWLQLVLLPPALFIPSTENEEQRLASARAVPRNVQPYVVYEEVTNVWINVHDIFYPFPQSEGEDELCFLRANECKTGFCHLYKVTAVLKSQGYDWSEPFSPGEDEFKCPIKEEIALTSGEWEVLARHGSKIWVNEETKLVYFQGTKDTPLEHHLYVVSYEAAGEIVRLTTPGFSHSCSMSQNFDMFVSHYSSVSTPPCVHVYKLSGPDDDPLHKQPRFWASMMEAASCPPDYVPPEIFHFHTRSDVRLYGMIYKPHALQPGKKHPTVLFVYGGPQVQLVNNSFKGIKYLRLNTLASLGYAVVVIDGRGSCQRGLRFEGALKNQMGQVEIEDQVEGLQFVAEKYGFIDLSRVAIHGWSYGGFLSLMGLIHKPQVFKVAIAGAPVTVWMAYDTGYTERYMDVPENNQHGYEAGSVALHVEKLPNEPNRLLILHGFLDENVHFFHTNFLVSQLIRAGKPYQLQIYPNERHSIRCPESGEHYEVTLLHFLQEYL
Chain of Voltage-gated inwardly rectifying potassium channel KCNH2 (Q12809 whole entry): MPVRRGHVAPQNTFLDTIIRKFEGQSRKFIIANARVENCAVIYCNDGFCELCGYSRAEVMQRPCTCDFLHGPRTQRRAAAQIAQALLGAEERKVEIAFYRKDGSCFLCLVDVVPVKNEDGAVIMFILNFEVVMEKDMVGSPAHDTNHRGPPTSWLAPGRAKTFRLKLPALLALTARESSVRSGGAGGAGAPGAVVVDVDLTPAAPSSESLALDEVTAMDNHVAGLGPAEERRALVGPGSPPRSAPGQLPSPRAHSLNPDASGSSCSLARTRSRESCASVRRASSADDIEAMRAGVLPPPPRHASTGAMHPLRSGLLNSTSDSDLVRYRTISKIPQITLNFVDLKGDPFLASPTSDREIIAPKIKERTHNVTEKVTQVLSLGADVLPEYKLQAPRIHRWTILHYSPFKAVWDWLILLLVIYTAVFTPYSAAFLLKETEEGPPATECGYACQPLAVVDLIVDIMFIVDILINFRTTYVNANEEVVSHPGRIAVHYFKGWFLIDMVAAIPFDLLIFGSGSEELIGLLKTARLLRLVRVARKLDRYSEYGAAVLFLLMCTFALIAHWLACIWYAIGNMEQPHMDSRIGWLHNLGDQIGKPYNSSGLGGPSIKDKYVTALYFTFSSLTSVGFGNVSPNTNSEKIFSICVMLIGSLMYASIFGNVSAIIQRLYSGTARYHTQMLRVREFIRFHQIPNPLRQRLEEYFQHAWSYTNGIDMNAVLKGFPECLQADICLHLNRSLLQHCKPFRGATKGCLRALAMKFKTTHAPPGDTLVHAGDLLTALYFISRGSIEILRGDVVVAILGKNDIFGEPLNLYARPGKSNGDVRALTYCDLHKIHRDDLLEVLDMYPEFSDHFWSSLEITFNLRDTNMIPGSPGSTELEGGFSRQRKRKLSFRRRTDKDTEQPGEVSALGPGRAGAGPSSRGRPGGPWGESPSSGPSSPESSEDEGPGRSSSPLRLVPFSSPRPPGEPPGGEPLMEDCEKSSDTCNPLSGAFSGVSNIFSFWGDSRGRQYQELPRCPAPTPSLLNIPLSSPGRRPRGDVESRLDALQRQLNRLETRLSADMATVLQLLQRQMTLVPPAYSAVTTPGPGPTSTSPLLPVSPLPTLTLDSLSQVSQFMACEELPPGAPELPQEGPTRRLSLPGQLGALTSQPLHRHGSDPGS

| remaining at 0.5 h, 1 µM [3] | Papp B→A at 1 h, 10 µM [5] | Papp A→B at 1 h, 10 µM [6] | efflux ratio at 1 h, 10 µM [7] | Structure (SMILES) | further results |
| --- | --- | --- | --- | --- | --- |
|  |  |  |  | Cn1c(=O)cc(N2CCC[C@@H](N)C2)n(Cc2ccccc2C#N)c1=O | inhibition (Mus musculus [1]): Active |
| 65.1% |  |  |  | N#Cc1ccccc1Cn1c(N2CCC[C@@H](N)C2)nc2[nH]ccc2c1=O | bioavailability [2]: 5.7% |
| 6.6% |  |  |  | N#Cc1ccccc1Cn1c(N2CCC[C@@H](N)C2)nc2ccsc2c1=O | bioavailability [2]: 23.3%; inhibition (Mus musculus [1]): Active; metabolised at 0.5 h, 1 µM [4]: 93% |
| 3.27% |  |  |  | Cc1csc2nc(N3CCC[C@@H](N)C3)n(Cc3ccccc3C#N)c(=O)c12 |  |
| 41% | 8.41 ×10⁻⁶ cm/s | 2.5 ×10⁻⁶ cm/s | 3.37 | Cn1c(Br)c(Br)c2c(=O)n(Cc3ccccc3C#N)c(N3CCC[C@@H](N)C3)nc21 |  |
|  | 24.6 ×10⁻⁶ cm/s | 1.84 ×10⁻⁶ cm/s | 13.3 | Cn1ccc2c(=O)n(Cc3ccccc3C#N)c(N3CCC[C@@H](N)C3)nc21 |  |
| 78% | 18.4 ×10⁻⁶ cm/s | 2.81 ×10⁻⁶ cm/s |  | N#Cc1ccccc1Cn1c(N2CCC[C@@H](N)C2)nc2c(Br)c[nH]c2c1=O | bioavailability [2]: 41%; inhibition in vivo at 1 mg/kg (Mus musculus [8]): 27.9%; inhibition in vivo at 3 mg/kg (Mus musculus [9]): 51.9%; IC50 [10]: > 300 µM; inhibition (Mus musculus [1]): Active; IC50 (Dipeptidyl peptidase 8): > 10 µM; half-life [11]: 2 h; IC50 (Dipeptidyl peptidase 9): > 10 µM; inhibition in vivo at 10 mg/kg (Mus musculus [12]): 72.7% |
| 28.1% | 10.3 ×10⁻⁶ cm/s | 4.13 ×10⁻⁶ cm/s | 2.51 | N#Cc1ccccc1Cn1c(N2CCC[C@@H](N)C2)nc2c(-c3ccncc3)c[nH]c2c1=O |  |
| 39.2% | 14.4 ×10⁻⁶ cm/s | 3.44 ×10⁻⁶ cm/s | 4.2 | N#Cc1ccccc1Cn1c(N2CCC[C@@H](N)C2)nc2cc[nH]c2c1=O |  |
|  | 11.3 ×10⁻⁶ cm/s | 0.3 ×10⁻⁶ cm/s | 37.8 | N#Cc1ccccc1Cn1c(N2CCC[C@@H](N)C2)nc2c(-c3cccnc3)c[nH]c2c1=O |  |
| 4.6% |  |  |  | N#Cc1ccccc1Cn1c(N2CCC[C@@H](N)C2)nc2scc(C(F)(F)F)c2c1=O |  |
|  | 21.2 ×10⁻⁶ cm/s | 1.86 ×10⁻⁶ cm/s | 11.4 | N#Cc1ccccc1Cn1c(N2CCC[C@@H](N)C2)nc2c(-c3ccsc3)c[nH]c2c1=O |  |
| 0% |  |  |  | Cc1csc2c(=O)n(Cc3ccccc3C#N)c(N3CCC[C@@H](N)C3)nc12 |  |
| 24.6% |  |  |  | N#Cc1ccccc1Cn1c(N2CCC[C@@H](N)C2)nc2sccc2c1=O |  |
|  | 26.6 ×10⁻⁶ cm/s | 0.59 ×10⁻⁶ cm/s | 45.3 | N#Cc1ccccc1Cn1c(N2CCC[C@@H](N)C2)nc2[nH]c(-c3ccc(F)cc3)cc2c1=O |  |

| Structure (SMILES) | remaining at 0.5 h, 1 µM [3] | Papp B→A at 1 h, 10 µM [5] | Papp A→B at 1 h, 10 µM [6] | efflux ratio at 1 h, 10 µM [7] | further results |
| --- | --- | --- | --- | --- | --- |
| N#Cc1ccccc1Cn1c(N2CCC[C@@H](N)C2)nc2[nH]c(-c3cccnc3)cc2c1=O | 73.8% | 6.01 ×10⁻⁶ cm/s | 2.55 ×10⁻⁶ cm/s |  | IC50 (Dipeptidyl peptidase 4): 0.00234 µM; IC50 (Dipeptidyl peptidase 8): > 10 µM; IC50 (Dipeptidyl peptidase 9): > 10 µM |
| N#Cc1ccccc1Cn1c(N2CCC[C@@H](N)C2)nc2[nH]c(Br)cc2c1=O | 71.9% | 11.4 ×10⁻⁶ cm/s | 5.48 ×10⁻⁶ cm/s |  | IC50 (Dipeptidyl peptidase 4): 0.00264 µM; IC50 (Dipeptidyl peptidase 8): > 25 µM; IC50 (Dipeptidyl peptidase 9): > 25 µM |
| Cc1cc2c(=O)n(Cc3ccccc3C#N)c(N3CCC[C@@H](N)C3)nc2[nH]1 | 91.4% | 9.36 ×10⁻⁶ cm/s | 4.36 ×10⁻⁶ cm/s |  | IC50 (Dipeptidyl peptidase 4): 0.0138 µM; IC50 (Dipeptidyl peptidase 8): > 25 µM; IC50 (Dipeptidyl peptidase 9): > 25 µM |
